Source: ChEMBL document CHEMBL1135125, “Cytotoxic alpha-bromoacrylic derivatives of low molecular weight” (Bioorg Med Chem Lett, 2002)
pIC50: −log10 of the molar value.

Columns and labels:
L1210 = test: In vitro cytotoxicity against L1210 murine leukemia cells after 48 hr of continuous exposure; format: functional, cell-based; conditions: Mus musculus, L1210, 48 h
Outline: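 L1210 murine leukaemia cells (from NCI) under continuous drug exposure for 48 h; IC50 taken from dose–response curves, mean±SE of at least two experiments.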

Mus musculus [1] = test: Median survival time of mice injected with L1210 cells intravenously versus untreated mice at an optimal (non toxic) dose of 100 mg/kg; format: functional; conditions: route intravenous
Caco-2 = test: Caco-2 cell permeability coefficient was determined after 120 min of incubation; format: functional, cell-based; conditions: Homo sapiens
Outline: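 Caco-2 cells grown 21 days on permeable polycarbonate transwell filters; apparent permeability coefficient measured after 120 min incubation per a published method; total compound recovery calculated at end of experiment.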

Mus musculus [2] = test: Median survival time of mice injected with L1210 cells intraperitoneally versus untreated mice at an optimal (non toxic) dose of 12.5 mg/kg; format: functional; conditions: route intraperitoneal
Mus musculus [3] = test: Median survival time of mice injected with L1210 cells intravenously versus untreated mice at an optimal (non toxic) dose of 25 mg/kg; format: functional; conditions: route intravenous
Mus musculus [4] = test: Median survival time of mice injected with L1210 cells intravenously versus untreated mice at an optimal (non toxic) dose of 50 mg/kg; format: functional; conditions: route intravenous
Mus musculus [5] = test: Median survival time of mice injected with L1210 cells intravenously versus untreated mice at an optimal (non toxic) dose of 12.5 mg/kg; format: functional; conditions: route intravenous

SMILES	pIC50 (L1210)	Papp (Caco-2)	also measured
C=C(Br)C(=O)Nc1cc(C(=O)Nc2cc(C(=O)NCCN=C(N)N)n(C)c2)n(C)c1	< 6.30	–	–
C=C(Br)C(=O)Nc1cc(C(=O)Nc2cc(C(=O)Nc3cc(C(=O)NCCN=C(N)N)n(C)c3)n(C)c2)n(C)c1	7.57	–	–
C=C(Br)C(=O)Nc1cc(C(=O)NCCC#N)n(C)c1	7.28	–	T/C (Mus musculus [1]): 100%
C=C(Br)C(=O)Nc1ccc(C(=N)N)cc1	< 5.30	3.9 ×10⁻⁶ cm/s	–
C=C(Br)C(=O)Nc1cc(C(=O)Nc2cc(C(=O)Nc3cc(C(=O)Nc4cc(C(=O)NCCC(=N)N)n(C)c4)n(C)c3)n(C)c2)n(C)c1	–	38.2 ×10⁻⁶ cm/s	–
C=C(F)C(=O)Nc1cc(C(=O)Nc2cc(C(=O)Nc3cc(C(=O)Nc4cc(C(=O)NCCC(=N)N)n(C)c4)n(C)c3)n(C)c2)n(C)c1	< 6.10	–	–
C=C(Br)C(=O)Nc1cc(C(=O)Nc2cc(C(=O)Nc3cc(C(=O)NCCC(=N)N)n(C)c3)n(C)c2)n(C)c1.Cl	–	15.2 ×10⁻⁶ cm/s	T/C (Mus musculus [2]): 175%
C=C(Br)C(=O)Nc1cc(C(=O)Nc2cc(C(=O)NCCC(=N)N)n(C)c2)n(C)c1	5.89	5.58 ×10⁻⁶ cm/s	–
C=C(Br)C(=O)Nc1cc(C(=O)NCCC(=N)N)n(C)c1	< 5.60	0.69 ×10⁻⁶ cm/s	–
C=C(F)C(=O)Nc1cc(C(=O)Nc2ccccc2)n(C)c1	< 5.30	39.6 ×10⁻⁶ cm/s	–
C=C(Br)C(=O)Nc1ccc(N(C)C)cc1.Cl	7.27	–	T/C (Mus musculus [3]): 100%
C=C(Br)C(=O)Nc1cc(C(=O)Nc2ccccc2)n(C)c1	7.37	1.2 ×10⁻⁶ cm/s	T/C (Mus musculus [3]): 100%
C=C(Br)C(=O)Nc1ccc(F)cc1	7.23	–	T/C (Mus musculus [4]): 100%
C=C(Br)C(=O)Nc1ccccc1	7.43	–	T/C (Mus musculus [5]): 117%
C=CC(=O)Nc1cc(C(=O)Nc2cc(C(=O)Nc3cc(C(=O)Nc4cc(C(=O)NCCC(=N)N)n(C)c4)n(C)c3)n(C)c2)n(C)c1	5.70	–	–
C=C(Br)C(=O)Nc1cc(C(=O)Nc2cc(C(=O)Nc3cc(C(=O)Nc4cc(C(=O)NCCN=C(N)N)n(C)c4)n(C)c3)n(C)c2)n(C)c1	8.74	–	–
